The text below walks through data of ChEMBL document CHEMBL1687738, “Effect of Candida glabrata FKS1 and FKS2 mutations on echinocandin sensitivity and kinetics of 1,3-beta-D-glucan synthase: implication for the existing susceptibility breakpoint” (Antimicrob Agents Chemother, 2009).

Assay [1] concerns Nakaseomyces glabratus. Kind of assay: Antifungal activity against Candida glabrata ATCC 90030 expressing wild type Fks1p and Fks2p by CLSI method. Format: functional. Put shortly:
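Broth microdilution MIC per CLSI M27-A3 in RPMI 1640 medium, also run in RPMI 1640 with 50% serum. Wild-type control strain. Caspofungin and micafungin dissolved in sterile distilled water and anidulafungin in 100% DMSO; stock solutions stored at −86°C. Geometric means used to compare MICs.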

The subject of assay [2] is Nakaseomyces glabratus. The experiment in a line: Antifungal activity against Candida glabrata isolate 218 expressing wild type Fks1p and Fks2p by CLSI method. Format: functional. Put shortly:
(§1)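 Broth microdilution MIC per CLSI M27-A3 in RPMI 1640 medium without serum. Caspofungin and micafungin stocks in sterile water; anidulafungin stock in 100% DMSO; stocks kept at −86°C.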

For assay [3], the system named is Nakaseomyces glabratus. The experiment in a line: Antifungal activity against Candida glabrata isolate 234 expressing wild type Fks1p and Fks2p F659V mutant by CLSI method. Format: functional. In a few lines: as §1
Assay [4] concerns Nakaseomyces glabratus. Kind of assay: Antifungal activity against Candida glabrata isolate 5416 expressing wild type Fks1p and Fks2p W1375L mutant by CLSI method. In kind it is functional. Put shortly: as §1
Assay [5] has as its system Nakaseomyces glabratus. Kind of assay: Antifungal activity against Candida glabrata isolate 3168 expressing wild type Fks1p and Fks2p by CLSI method in presence of 50% human serum. In kind it is functional. In a few lines:
(§2)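 Broth microdilution MIC per CLSI M27-A3 in RPMI 1640 supplemented with 50% serum. Caspofungin and micafungin stocks in sterile water; anidulafungin stock in 100% DMSO; stocks kept at −86°C.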

For assay [6], the system named is Nakaseomyces glabratus. The experiment in a line: Antifungal activity against Candida glabrata isolate 5847 expressing Fks1p S629P mutant and wild type Fks2p by CLSI method in presence of 50% human serum. Format: functional. Put shortly: as §2
Assay [7] deals with Nakaseomyces glabratus. The experiment in a line: Antifungal activity against Candida glabrata isolate 3169 expressing Fks1p D632E mutant and wild type Fks2p by CLSI method in presence of 50% human serum. In kind it is functional. Put shortly:
as §2

Assay [8] deals with Nakaseomyces glabratus. Kind of assay: Antifungal activity against Candida glabrata isolate 3830 expressing wild type Fks1p and Fks2p S663P mutant by CLSI method in presence of 50% human serum. Format: functional. Put shortly:
as §2

Assay [9] can be described thus: Inhibition of Candida glabrata isolate 3168 wild type 1,3-beta-D-glucan synthase. Further details: species or system Nakaseomyces glabratus. Put shortly:
(§3)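 Cells grown in YPD broth at 35°C with vigorous shaking to early stationary phase. Membrane protein extracted and glucan synthase partially purified by product entrapment. Filtration polymerization assay measured [3H]glucose incorporation into product, started by adding enzyme. Echinocandin serial dilutions spanned 0.01–10,000 ng/ml, with 1% DMSO controls for anidulafungin. IC50 from variable-slope sigmoidal fit.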

The target in assay [10] is 1,3-beta-glucan synthase component FKS1 (Candida glabrata, UniProt E2GKZ4, F625S). The experiment in a line: Inhibition of Candida glabrata isolate 42997 1,3-beta-D-glucan synthase Fks1p F625S mutant/wild type Fks2p. Also on record: species or system Nakaseomyces glabratus. Put shortly:
as §3

For assay [11], the target named is 1,3-beta-glucan synthase component FKS1 (Candida glabrata, UniProt E2GKZ4, D632E). The experiment in a line: Inhibition of Candida glabrata isolate 3169 1,3-beta-D-glucan synthase Fks1p D632E mutant/wild type Fks2p. Further details: species or system Nakaseomyces glabratus. In a few lines: as §3
Assay [12] addresses 1,3-beta-glucan synthase (Candida glabrata, UniProt F5BCZ9, S663P). The experiment in a line: Inhibition of Candida glabrata isolate 3830 1,3-beta-D-glucan synthase wild type Fks1p/Fks2p S663P mutant. Also on record: species or system Nakaseomyces glabratus. Put shortly: as §3
Assay [13] addresses 1,3-beta-glucan synthase (Candida glabrata, UniProt F5BCZ9, D666G). The experiment in a line: Inhibition of Candida glabrata isolate 41400 1,3-beta-D-glucan synthase wild type Fks1p/Fks2p D666G mutant. Further details: species or system Nakaseomyces glabratus. In a few lines:
as §3

The test system of assay [14] is Nakaseomyces glabratus. The experiment in a line: Ratio of IC50 for Candida glabrata wild type 1,3-beta-glucan synthase to IC50 for Candida glabrata 1,3-beta-glucan synthase mutant.

Values after ≈ are worked out from the molar mass of the structure shown. Starred links: 1 amine or outer side, 2 acyl side, 3 side chain; linkers in the order of their positions; H or OH if unused. Positions of bridges follow the written chain, without caps; N, C: chain ends. Non-standard residues stand in square brackets, D forms with d. Residues, ends and D or L forms follow the SMILES beside them. *: point of attachment. hTyr(3S-OH,4S-OH,3'-OSO3H) = N[C@H](C(=O)O)[C@H](O)[C@@H](O)c1ccc(O)c(OS(=O)(=O)O)c1; pTerphenylCO(4''-OnC5H11) = CCCCCOc1ccc(-c2ccc(-c3ccc(C(=O)*)cc3)cc2)cc1; Orn(4R-OH,5R-OH) = O=C([C@H](C[C@@H](O)[C@@H](O)N[*:3])N[*:1])[*:2]; hTyr(3S-OH,4S-OH) = N[C@H](C(=O)O)[C@H](O)[C@@H](O)c1ccc(O)cc1; Pro(3S-OH,4S-Me) = C[C@H]1CN[C@H](C(=O)O)[C@H]1O; X1 = CCCCCOc1ccc(-c2cc(-c3ccc(C(=O)*)cc3)no2)cc1; Gln(3R-OH) = NC(=O)C[C@@H](O)[C@H](N)C(=O)O; Hyp = O=C(O)[C@@H]1C[C@@H](O)CN1

Sequence of 1,3-beta-glucan synthase (Candida glabrata, UniProt F5BCZ9, D666G) (F5BCZ9 entry or part of it D666G): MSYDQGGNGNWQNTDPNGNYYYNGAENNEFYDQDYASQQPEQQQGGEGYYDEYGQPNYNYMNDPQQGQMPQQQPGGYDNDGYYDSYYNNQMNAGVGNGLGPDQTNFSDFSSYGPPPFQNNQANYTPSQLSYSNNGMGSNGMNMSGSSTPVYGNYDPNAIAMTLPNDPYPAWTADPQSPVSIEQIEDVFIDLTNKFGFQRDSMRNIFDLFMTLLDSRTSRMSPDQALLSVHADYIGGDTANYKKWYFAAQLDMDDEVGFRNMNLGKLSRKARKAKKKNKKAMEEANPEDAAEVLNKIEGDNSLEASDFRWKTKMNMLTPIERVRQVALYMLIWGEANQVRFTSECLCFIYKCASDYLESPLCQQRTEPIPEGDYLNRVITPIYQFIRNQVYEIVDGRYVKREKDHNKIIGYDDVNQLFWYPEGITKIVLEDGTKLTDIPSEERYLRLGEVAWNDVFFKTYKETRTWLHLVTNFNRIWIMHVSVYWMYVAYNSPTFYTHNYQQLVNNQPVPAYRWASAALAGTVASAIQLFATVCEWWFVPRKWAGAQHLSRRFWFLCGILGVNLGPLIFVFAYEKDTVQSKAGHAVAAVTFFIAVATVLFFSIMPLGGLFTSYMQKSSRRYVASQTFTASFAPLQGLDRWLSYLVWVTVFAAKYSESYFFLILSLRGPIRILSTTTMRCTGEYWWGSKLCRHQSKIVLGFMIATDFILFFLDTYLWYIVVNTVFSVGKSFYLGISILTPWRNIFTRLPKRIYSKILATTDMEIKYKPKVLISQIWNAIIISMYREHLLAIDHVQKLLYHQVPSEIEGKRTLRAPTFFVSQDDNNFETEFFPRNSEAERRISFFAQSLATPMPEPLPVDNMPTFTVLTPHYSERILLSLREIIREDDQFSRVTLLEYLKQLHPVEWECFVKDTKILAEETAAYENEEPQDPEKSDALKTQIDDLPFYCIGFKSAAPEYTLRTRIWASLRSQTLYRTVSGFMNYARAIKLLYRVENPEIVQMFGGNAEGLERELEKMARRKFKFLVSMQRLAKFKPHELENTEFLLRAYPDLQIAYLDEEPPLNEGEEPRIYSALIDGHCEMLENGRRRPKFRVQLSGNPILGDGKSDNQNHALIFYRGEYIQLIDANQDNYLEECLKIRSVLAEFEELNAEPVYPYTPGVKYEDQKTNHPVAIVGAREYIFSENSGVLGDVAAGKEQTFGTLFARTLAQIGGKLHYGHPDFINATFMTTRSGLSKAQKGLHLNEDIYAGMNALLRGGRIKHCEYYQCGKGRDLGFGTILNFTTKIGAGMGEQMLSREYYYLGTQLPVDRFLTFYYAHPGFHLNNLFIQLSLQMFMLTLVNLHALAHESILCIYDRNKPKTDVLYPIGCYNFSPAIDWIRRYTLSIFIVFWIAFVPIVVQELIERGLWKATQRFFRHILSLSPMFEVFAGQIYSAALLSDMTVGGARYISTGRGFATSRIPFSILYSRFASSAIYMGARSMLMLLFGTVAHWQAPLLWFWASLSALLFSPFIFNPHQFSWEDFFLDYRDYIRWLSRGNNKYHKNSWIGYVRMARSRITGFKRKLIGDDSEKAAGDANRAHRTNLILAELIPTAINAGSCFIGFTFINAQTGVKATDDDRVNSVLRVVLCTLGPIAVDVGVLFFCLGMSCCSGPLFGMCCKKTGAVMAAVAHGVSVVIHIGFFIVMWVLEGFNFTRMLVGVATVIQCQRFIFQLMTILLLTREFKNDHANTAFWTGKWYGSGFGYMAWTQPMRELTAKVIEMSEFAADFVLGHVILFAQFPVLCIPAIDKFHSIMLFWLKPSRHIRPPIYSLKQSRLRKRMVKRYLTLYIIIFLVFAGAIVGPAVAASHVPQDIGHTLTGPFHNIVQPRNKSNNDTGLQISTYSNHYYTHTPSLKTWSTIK
Sequence of 1,3-beta-glucan synthase (Candida glabrata, UniProt F5BCZ9, S663P) (F5BCZ9 entry or part of it S663P): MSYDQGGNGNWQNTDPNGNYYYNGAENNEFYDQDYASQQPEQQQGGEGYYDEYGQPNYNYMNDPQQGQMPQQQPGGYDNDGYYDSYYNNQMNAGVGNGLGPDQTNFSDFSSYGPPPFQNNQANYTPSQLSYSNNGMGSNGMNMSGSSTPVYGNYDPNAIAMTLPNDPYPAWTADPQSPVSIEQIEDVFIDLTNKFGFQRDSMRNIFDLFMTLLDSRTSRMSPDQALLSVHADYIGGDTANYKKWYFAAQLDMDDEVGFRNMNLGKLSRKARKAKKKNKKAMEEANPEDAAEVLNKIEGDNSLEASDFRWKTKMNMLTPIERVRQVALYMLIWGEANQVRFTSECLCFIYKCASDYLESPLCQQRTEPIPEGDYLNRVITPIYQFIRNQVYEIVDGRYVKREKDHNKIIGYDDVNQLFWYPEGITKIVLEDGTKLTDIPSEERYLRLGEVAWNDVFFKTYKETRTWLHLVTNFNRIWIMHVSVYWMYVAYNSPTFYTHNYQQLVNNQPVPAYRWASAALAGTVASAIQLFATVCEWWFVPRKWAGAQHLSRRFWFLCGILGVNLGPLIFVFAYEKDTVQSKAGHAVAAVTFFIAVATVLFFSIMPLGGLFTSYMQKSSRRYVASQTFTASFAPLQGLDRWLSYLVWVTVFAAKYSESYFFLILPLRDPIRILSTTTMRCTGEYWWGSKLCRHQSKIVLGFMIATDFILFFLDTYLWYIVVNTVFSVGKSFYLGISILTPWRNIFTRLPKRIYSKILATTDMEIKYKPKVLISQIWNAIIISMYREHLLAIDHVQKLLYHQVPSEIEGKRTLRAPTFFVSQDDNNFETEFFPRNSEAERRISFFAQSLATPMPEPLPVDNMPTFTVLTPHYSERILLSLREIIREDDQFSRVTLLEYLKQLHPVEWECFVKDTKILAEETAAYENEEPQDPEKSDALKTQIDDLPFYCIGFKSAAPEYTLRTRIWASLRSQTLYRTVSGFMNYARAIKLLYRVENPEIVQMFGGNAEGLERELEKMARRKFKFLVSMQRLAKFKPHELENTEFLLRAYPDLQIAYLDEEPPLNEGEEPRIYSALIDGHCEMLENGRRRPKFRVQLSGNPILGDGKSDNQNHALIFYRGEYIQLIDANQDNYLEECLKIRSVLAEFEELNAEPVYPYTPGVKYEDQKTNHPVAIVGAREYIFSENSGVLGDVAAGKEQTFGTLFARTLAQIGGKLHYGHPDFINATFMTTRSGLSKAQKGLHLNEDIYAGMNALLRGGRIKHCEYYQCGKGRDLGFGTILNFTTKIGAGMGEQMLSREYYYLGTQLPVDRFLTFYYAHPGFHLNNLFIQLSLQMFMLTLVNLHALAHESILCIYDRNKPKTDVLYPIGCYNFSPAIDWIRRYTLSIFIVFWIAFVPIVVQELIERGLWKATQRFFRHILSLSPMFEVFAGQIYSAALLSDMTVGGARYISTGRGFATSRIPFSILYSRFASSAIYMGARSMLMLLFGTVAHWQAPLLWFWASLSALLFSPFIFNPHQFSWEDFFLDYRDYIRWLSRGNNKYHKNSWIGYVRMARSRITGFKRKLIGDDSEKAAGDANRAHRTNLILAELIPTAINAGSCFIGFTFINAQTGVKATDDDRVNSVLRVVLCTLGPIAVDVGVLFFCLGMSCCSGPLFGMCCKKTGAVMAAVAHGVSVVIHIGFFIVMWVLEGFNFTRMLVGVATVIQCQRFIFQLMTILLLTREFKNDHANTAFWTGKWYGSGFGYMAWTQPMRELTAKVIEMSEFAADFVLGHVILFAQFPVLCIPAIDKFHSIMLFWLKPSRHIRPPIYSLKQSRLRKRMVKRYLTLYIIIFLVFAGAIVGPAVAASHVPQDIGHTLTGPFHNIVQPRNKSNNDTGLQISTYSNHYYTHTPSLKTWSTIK

With `CCCCCOc1ccc(-c2cc(-c3ccc(C(=O)N[C@H]4C[C@@H](O)[C@@H](O)NC(=O)[C@@H]5[C@@H](O)[C@@H](C)CN5C(=O)[C@H]([C@H](O)CC(N)=O)NC(=O)[C@H]([C@H](O)[C@@H](O)c5ccc(O)c(OS(=O)(=O)O)c5)NC(=O)[C@@H]5C[C@@H](O)CN5C(=O)[C@H]([C@@H](C)O)NC4=O)cc3)no2)cc1` [MICAFUNGIN] (X1-[Orn(4R-OH,5R-OH)]T[Hyp][hTyr(3S-OH,4S-OH,3'-OSO3H)][Gln(3R-OH)][Pro(3S-OH,4S-Me)]; lactam 1-C), the MIC in the assay on Nakaseomyces glabratus [1] is 0.03 µg/mL (≈ 0.0236 µM); against Nakaseomyces glabratus [2] it was 0.12 µg/mL (≈ 0.0945 µM); with Nakaseomyces glabratus [3] it was 1 µg/mL (≈ 0.787 µM); against Nakaseomyces glabratus [4], 0.25 µg/mL (≈ 0.197 µM); in the assay on Nakaseomyces glabratus [5] it was 0.5 µg/mL; in the assay on Nakaseomyces glabratus [6], 8 µg/mL. The MIC with Nakaseomyces glabratus [7] and in the assay with Nakaseomyces glabratus [8] was 8 µg/mL each time. The IC50 in assay [9] was 0.00129 µg/mL (≈ 0.00102 µM); in [10] it was 99.4 nM; in [11], 350 nM; against 1,3-beta-glucan synthase [12] it was 2020 nM; at 1,3-beta-glucan synthase [13] it was 79.2 nM. Moreover, the Ratio IC50 with Nakaseomyces glabratus [14] stood at 60.

As for `CC[C@H](C)C[C@H](C)CCCCCCCCC(=O)N[C@H]1C[C@@H](O)[C@@H](NCCN)NC(=O)[C@@H]2[C@@H](O)CCN2C(=O)[C@H]([C@H](O)CCN)NC(=O)[C@H]([C@H](O)[C@@H](O)c2ccc(O)cc2)NC(=O)[C@@H]2C[C@@H](O)CN2C(=O)[C@H]([C@@H](C)O)NC1=O` [CASPOFUNGIN], the minimum inhibitory concentration (MIC) in the assay with Nakaseomyces glabratus [1] came out at 0.06 µg/mL (≈ 0.0549 µM); against Nakaseomyces glabratus [2], 0.12 µg/mL (≈ 0.11 µM); against Nakaseomyces glabratus [3], 4 µg/mL (≈ 3.66 µM); in the assay with Nakaseomyces glabratus [4] it was 4 µg/mL (≈ 3.66 µM); in the assay with Nakaseomyces glabratus [5], 0.12 µg/mL; in the assay on Nakaseomyces glabratus [6], 8 µg/mL. The values for the MIC in the assay on Nakaseomyces glabratus [7] and with Nakaseomyces glabratus [8] were 8 µg/mL and 16 µg/mL, respectively. The 50% inhibitory concentration (IC50) in assay [9] was 0.00179 µg/mL (≈ 0.00164 µM); in assay [10], 638 nM; in assay [11] it was 772 nM; against 1,3-beta-glucan synthase [12], 4680 nM; against 1,3-beta-glucan synthase [13], 463 nM. Further, in the assay on Nakaseomyces glabratus [14], the Ratio IC50 is 267.

Regarding `CCCCCOc1ccc(-c2ccc(-c3ccc(C(=O)N[C@H]4C[C@@H](O)[C@@H](O)NC(=O)[C@@H]5[C@@H](O)[C@@H](C)CN5C(=O)[C@H]([C@@H](C)O)NC(=O)[C@H]([C@H](O)[C@@H](O)c5ccc(O)cc5)NC(=O)[C@@H]5C[C@@H](O)CN5C(=O)[C@H]([C@@H](C)O)NC4=O)cc3)cc2)cc1` [ANIDULAFUNGIN] ({pTerphenylCO(4''-OnC5H11)}-[Orn(4R-OH,5R-OH)]T[Hyp][hTyr(3S-OH,4S-OH)]T[Pro(3S-OH,4S-Me)]; lactam 1-C), the MIC against Nakaseomyces glabratus [1] turned out to be 0.06 µg/mL (≈ 0.0526 µM); against Nakaseomyces glabratus [2], 0.06 µg/mL (≈ 0.0526 µM); in the assay on Nakaseomyces glabratus [3] it was 1 µg/mL (≈ 0.877 µM); against Nakaseomyces glabratus [4], 0.25 µg/mL (≈ 0.219 µM); in the assay with Nakaseomyces glabratus [5] it was 0.5 µg/mL; in the assay with Nakaseomyces glabratus [6], 8 µg/mL. The MIC with Nakaseomyces glabratus [7] and in the assay on Nakaseomyces glabratus [8] was 8 µg/mL throughout. Besides, the IC50 is 0.00158 µg/mL (≈ 0.00139 µM) in assay [9]; 97 nM in assay [10]; 133 nM in [11]; 3510 nM against 1,3-beta-glucan synthase [12]; 154 nM against 1,3-beta-glucan synthase [13]. In addition, the Ratio IC50 in the assay with Nakaseomyces glabratus [14] was determined as 54.

Broadly, the MIC is the smallest concentration in the dilution series that meets the test's criterion for growth inhibition. By IC50 is commonly meant the concentration needed to halve the response being measured. A low value points to greater potency in that assay.
